Laboratory results taken from ChEMBL document CHEMBL4715907, “Cytoprotective activities of kinetin purine isosteres” (Bioorg Med Chem, 2021).
The source made the active and inactive calls. The rule behind the calls is not given here.

Columns and labels:
[1] = system: GM04663; assay: Cytoprotective activity in human GM04663 cells assessed as aberrant splicing of ELP1 mRNA expression at 50 uM incubated for 24 hrs by RT-PCR anlaysis; format: functional, cell-based
How it was run: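 GM04663 patient fibroblasts, about 500,000 per 10 cm dish in DMEM with 10% FBS, were grown overnight and then treated 24 h at 50 µM, with DMSO vehicle. Total RNA was extracted with Trizol and reverse-transcribed. ELP1 nt 2194–2593 (NM_003640.5) was amplified over 34 cycles with 63.8 °C annealing. Wild-type and aberrant transcripts were quantified by peak area against DNA standards of known size and concentration.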

[2] = system: GM04078; assay: Cytoprotective activity against BSO-induced toxicity in human GM04078 cells assessed as restoring FXN protein expression at 10 to 50 uM after 48 hrs by Western blot analysis; format: functional, cell-based; conditions: dose 10-50 µM
How it was run: (§1)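 GM04078 cells (about 1.4 million per 10 cm dish, DMEM with 10% FBS) were treated 24 h after seeding at 10 and 50 µM and harvested after 48 h. Lysates in Laemmli buffer were normalized by Bradford, 25–40 µg run on 12.5% SDS-PAGE and transferred to PVDF. Blots were probed with anti-frataxin mouse antibody (18A5DB1), actin as loading control, HRP secondary and ECL.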

[3] = system: SH-SY5Y; assay: Cytoprotective activity against glutamate-induced ATRA-differentiated human SH-SY5Y cells assessed as reduction in cell death at 10 uM after 24 hrs by propidium iodide staining based assay relative to control; format: functional; parameters: scale not given: the % may be the effect or the level left
How it was run: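 SH-SY5Y cells (20,000/well) differentiated 48 h with 10 µM ATRA in DMEM/F12 with 1% FBS. Medium replaced by fresh DMEM/F12 with 1% FBS containing test compound at 0.1, 1 or 10 µM; DMSO vehicle as negative control. Cells exposed immediately to 160 mM glutamate for 24 h. Dead cells stained with propidium iodide (1 µg/mL final, 15 min, rt); fluorescence read at ex 535/em 617 nm.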

[4] = Apparent permeability of compound in MDCK-MDR1 cells; format: ADME, cell-based, Canis lupus familiaris; conditions: dog
How it was run: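 MDCK-MDR1 cells formed monolayers on 1 µm pore Transwell filters, used only if intact by Lucifer Yellow rejection. Cells were washed with HBSS and pre-equilibrated at pH 7.4 for 1 h, then exposed to 10 µM compound in HBSS pH 7.4 for 1 h, apical-to-basal and basal-to-apical. Donor and acceptor were quantified by RapidFire MS/MS (MRM). Papp = (dQ/dt)/(C0 × A), duplicates.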

[5] = molecular target: T1, Frataxin, mitochondrial (Homo sapiens) (UniProt Q16595); assay: Inhibition of His6-tagged-thrombin cleavage site-fused FXN (79 to 207 residues) (unknown origin) assessed as increase in Fe-S cluster biosynthesis at 30 to 500 uM by UV-visible spectroscopy relative to control; conditions: dose 30-500 µM
T1 sequence (whole entry): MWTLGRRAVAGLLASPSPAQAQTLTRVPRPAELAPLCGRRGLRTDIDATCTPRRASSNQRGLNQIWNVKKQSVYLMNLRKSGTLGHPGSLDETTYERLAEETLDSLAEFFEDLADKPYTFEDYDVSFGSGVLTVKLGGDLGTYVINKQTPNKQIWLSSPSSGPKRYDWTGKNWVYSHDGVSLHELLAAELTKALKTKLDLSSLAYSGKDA
How it was run: (§2)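 Mouse ISC machinery reconstituted in vitro from purified proteins under anaerobic conditions. Buffer was 50 mM Tris, 150 mM NaCl, pH 8, with 50 µM apo-ISCU loaded with one equivalent Fe2+, 5 µM NFS1-ISD11-ACP, 5 µM FDX2, 2 µM FDXR and 100 µM NADPH. Compounds in DMSO were tested at 30, 50, 100, 200 and 500; DMSO was equalized. 5 µM FXN served as positive control. Run in triplicate.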

[6] = system: GM04078; assay: Cytoprotective activity against BSO-induced toxicity in human GM04078 cells assessed as restoring GSH level […] by confocal microscopic method; format: functional, cell-based; conditions: time 32.0 hrs
[7] = Apparent permeability of compound in human Caco2 cells; format: ADME, cell-based; conditions: Caco-2
[8] = system: SH-SY5Y; assay: Cytoprotective activity against glutamate-induced human ATRA-differentiated SH-SY5Y cells assessed as reduction in oxidative stress […] by dihydroethidium staining based assay; format: functional, cell-based; conditions: dose 0.1-10 µM
[9] = Stability in human plasma assessed as parent compound remaining at 2 uM measured up to 120 mins by RF-MS analysis; format: ADME, cell-free; conditions: read-out: Stabilty
[10] = Protein binding in human plasma at 10 uM after 4 hrs by RF-MS analysis; format: ADME, cell-free; conditions: read-out: PPB (converted)
[11] = system: GM04078; assay: Cytoprotective activity against BSO-induced toxicity in human GM04078 cells assessed as restoring FXN protein expression at 10 to 50 uM after 48 hrs by immunodetection assay; format: functional, cell-based; conditions: dose 10-50 µM; how it was run: as §1
[12] = system: SH-SY5Y; assay: Cytoprotective activity against glutamate-induced human ATRA-differentiated SH-SY5Y cells from ECACC assessed as reduction in oxidative stress at 10 uM after 24 hrs by dihydroethidium staining based assay; format: functional, cell-based
[13] = system: GM04078; assay: Cytoprotective activity against BSO-induced toxicity in human GM04078 cells assessed as increase in cell viability preincubated for 24 hrs followed by BSO-stimulation and […] by resazurin fluorescence based assay; format: functional
[14] = system: GM04078; assay: Cytoprotective activity against BSO-induced toxicity in human GM04078 cells assessed as increase in cell viability at 10 to 50 uM preincubated for 24 hrs followed by BSO-stimulation and […] by resazurin fluorescence based assay; format: functional; conditions: dose 10-50 µM
[15] = Stability in human liver microsomes assessed as parent compound remaining at 2 uM measured up to 60 mins by RF-MS analysis; format: ADME, Microsome; conditions: read-out: Stabilty
[16] = Drug degradation in human liver microsomes at 2 uM measured up to 60 mins by RF-MS analysis; format: ADME, Tissue, Microsome; conditions: read-out: Drug degradation
[17] = molecular target: T1, Frataxin, mitochondrial (Homo sapiens); assay: Activation of His6-tagged-thrombin cleavage site-fused FXN (79 to 207 residues) (unknown origin) assessed as increase in Fe-S cluster biosynthesis at 30 to 500 uM by UV-visible spectroscopy relative to control; conditions: dose 30-500 µM; how it was run: as §2

Structure (SMILES) | Activity [1] | Papp [4] [×10⁻⁶ cm/s] | Papp [7] [×10⁻⁶ cm/s] | remaining at 2 h, 2 µM [9] [%] | fraction unbound at 4 h, 10 µM [10] | remaining at 1 h, 2 µM [15] [%] | further results
Cc1ccc(CNc2ncnc3[nH]ncc23)o1 | inactive |  |  |  |  |  | 
Clc1cc2[nH]cnc2c(NCc2ccco2)n1 |  | 16.3 | 7.6 | 83 | 0.871 | 78 | Activity [2]: inactive; Activity [3]: 10%; inhibition [5]: Active; Activity [6]: inactive; Activity [8]: Dose-dependent effect; Activity [11]: inactive; Activity [12]: Active; Activity [13]: Dose-dependent effect; Activity [14]: Active
Clc1nc(NCc2ccco2)c2[nH]ccc2n1 | Active | 16.3 | 7.6 | 83 | 0.871 | 78 | Activity [3]: 10%; Activity [8]: Dose-dependent effect
c1coc(CNc2ccnc3ccnn23)c1 |  | 16.3 | 7.6 | 83 | 0.871 | 78 | 
Clc1nc(NCc2ccco2)c2cc[nH]c2n1 | Active | 16.3 | 7.6 | 83 | 0.871 | 78 | 
Cl.c1coc(CNc2ncnc3ccccc23)c1 | Active | 16.3 | 7.6 | 83 | 0.871 | 78 | 
CN(Cc1ccco1)c1ncnc2c1cnn2C | inactive |  |  |  |  |  | 
Cc1ccc(CN(C)c2ncnc3c2cnn3C)o1 | inactive |  |  |  |  |  | 
c1coc(CNc2ncnc3[nH]cnc23)c1 [KINETIN] |  | 16.3 | 7.6 | 83 | 0.871 | 78 | 
c1coc(CNc2ncnc3[nH]nnc23)c1 | inactive | 16.3 | 7.6 | 83 | 0.871 | 78 | 
Cc1ccc(C(C)Nc2ncnc3c2cnn3C)o1 (configuration not stated) | inactive |  |  |  |  |  | 
c1coc(CNc2ncnc3cn[nH]c23)c1 | inactive | 16.3 | 7.6 | 83 | 0.871 | 78 | 
c1coc(CNc2ncnc3[nH]ccc23)c1 | Active | 16.3 | 7.6 | 83 | 0.871 | 78 | 
c1coc(CNc2ncnc3sccc23)c1 | Active | 16.3 | 7.6 | 83 | 0.871 | 78 | 
Clc1cc(NCc2ccco2)c2nc[nH]c2n1 |  | 16.3 | 7.6 | 83 | 0.871 | 78 | 
c1coc(CNc2ncnc3ccsc23)c1 | Active | 16.3 | 7.6 | 83 | 0.871 | 78 | metabolised at 1 h, 2 µM [16]: > 50%
Clc1nc(NCc2ccco2)c2[nH]cnc2n1 |  | 16.3 | 7.6 | 83 | 0.871 | 78 | 
c1coc(CNc2ccnc3[nH]cnc23)c1 |  | 16.3 | 7.6 | 83 | 0.871 | 78 | 
c1coc(CNc2ncnc3cc[nH]c23)c1 | Active | 16.3 | 7.6 | 83 | 0.871 | 78 | 
c1coc(CNc2ncnc3occc23)c1 | Active | 16.3 | 7.6 | 83 | 0.871 | 78 | 
Cc1oc2ncnc(NCc3ccco3)c2c1C | Active | 16.3 | 7.6 | 83 | 0.871 | 78 | Activity [3]: 10%; Activity [8]: Dose-dependent effect; metabolised at 1 h, 2 µM [16]: > 50%
c1coc(CNc2nccc3[nH]cnc23)c1 |  | 16.3 | 7.6 | 83 | 0.871 | 78 | Activity [17]: 0.5%; Activity [13]: Dose-dependent effect
